Measured values as given in ChEMBL document CHEMBL4689842, “EUbOPEN Chemogenomics Library wave 1” (2021).
“And” between values parts separate entries of the source, which are not always exact repeats. Identical values can stand only once.

Test system: Fibroblast
Assay: Multiplex assay against human fibroblast
Assay type: toxicity, cell-based
Method in brief: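 Live cells were stained at seeding with Hoechst33342, BioTracker Green Microtubule Cytoskeleton Dye, MitoTracker Red and Annexin V Alexa Fluor 680. Following compound addition, they were imaged on a CQ1 microscope at 37°C and 5% CO2 and gated by CellPathfinder machine learning into Hoechst high-intensity objects or normal cells, with normal cells split into healthy, pyknosed or fragmented nuclei and pyknosed cells into mitotic or apoptotic. Tubulin, mitochondrial-mass and membrane-permeability phenotypes are per cents of healthy-nucleus cells.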

[1] = 12 h, 1 µM, compound concentration 1 uM, replicate 1
[2] = 12 h, 1 µM, compound concentration 1 uM, replicate 2
[3] = 12 h, 10 µM, compound concentration 10 uM, replicate 1
[4] = 12 h, 10 µM, compound concentration 10 uM, replicate 2
[5] = 24 h, 1 µM, compound concentration 1 uM, replicate 1
[6] = 24 h, 1 µM, compound concentration 1 uM, replicate 2
[7] = 24 h, 10 µM, compound concentration 10 uM, replicate 1
[8] = 24 h, 10 µM, compound concentration 10 uM, replicate 2
[9] = 48 h, 1 µM, compound concentration 1 uM, replicate 1
[10] = 48 h, 1 µM, compound concentration 1 uM, replicate 2
[11] = 48 h, 10 µM, compound concentration 10 uM, replicate 1
[12] = 48 h, 10 µM, compound concentration 10 uM, replicate 2

CCc1nn(CCCN2CCN(c3cccc(Cl)c3)CC2)c(=O)n1CCOc1ccccc1.Cl [NEFAZODONE HYDROCHLORIDE]
Population Apoptotic (%) [1]: 60%
Population Fragmented Nuclei (%) [1]: 16%
Population Healthy Nuclei (%) [1]: 47%
Population Hoechst High Intensity Objects (%) [1]: 13%
Population Membrane Permeable-Phenotype (%) [1]: 31%
Population Mitochondria Different-Phenotype (%) [1]: 10%
Population Mitotic Cells (%) [1]: 40%
Population Normal (%) [1]: 86%
Population Pyknosed Nuclei (%) [1]: 35%
Population Tubulin-Different-Phenotype (%) [1]: 75%
Total Cell Count [1]: 176
Population Apoptotic (%) [2]: 0%
Population Fragmented Nuclei (%) [2]: 8%
Population Healthy Nuclei (%) [2]: 89%
Population Hoechst High Intensity Objects (%) [2]: 6%
Population Membrane Permeable-Phenotype (%) [2]: 3%
Population Mitochondria Different-Phenotype (%) [2]: 9%
Population Mitotic Cells (%) [2]: 100%
Population Normal (%) [2]: 93%
Population Pyknosed Nuclei (%) [2]: 1%
Population Tubulin-Different-Phenotype (%) [2]: 29%
Total Cell Count [2]: 68
Population Apoptotic (%) [3]: 81%
Population Fragmented Nuclei (%) [3]: 24%
Population Healthy Nuclei (%) [3]: 45%
Population Hoechst High Intensity Objects (%) [3]: 10%
Population Membrane Permeable-Phenotype (%) [3]: 1%
Population Mitochondria Different-Phenotype (%) [3]: 84%
Population Mitotic Cells (%) [3]: 18%
Population Normal (%) [3]: 89%
Population Pyknosed Nuclei (%) [3]: 30%
Population Tubulin-Different-Phenotype (%) [3]: 96%
Total Cell Count [3]: 157
Population Apoptotic (%) [4]: 69%
Population Fragmented Nuclei (%) [4]: 9%
Population Healthy Nuclei (%) [4]: 69%
Population Hoechst High Intensity Objects (%) [4]: 3%
Population Membrane Permeable-Phenotype (%) [4]: 60%
Population Mitochondria Different-Phenotype (%) [4]: 97%
Population Mitotic Cells (%) [4]: 30%
Population Normal (%) [4]: 96%
Population Pyknosed Nuclei (%) [4]: 20%
Population Tubulin-Different-Phenotype (%) [4]: 97%
Total Cell Count [4]: 61
Population Apoptotic (%) [5]: 52%
Population Fragmented Nuclei (%) [5]: 20%
Population Healthy Nuclei (%) [5]: 57%
Population Hoechst High Intensity Objects (%) [5]: 14%
Population Membrane Permeable-Phenotype (%) [5]: 16%
Population Mitochondria Different-Phenotype (%) [5]: 17%
Population Mitotic Cells (%) [5]: 47%
Population Normal (%) [5]: 85%
Population Pyknosed Nuclei (%) [5]: 22%
Population Tubulin-Different-Phenotype (%) [5]: 68%
Total Cell Count [5]: 175
Population Apoptotic (%) [6]: 50%
Population Fragmented Nuclei (%) [6]: 8%
Population Healthy Nuclei (%) [6]: 85%
Population Hoechst High Intensity Objects (%) [6]: 2%
Population Membrane Permeable-Phenotype (%) [6]: 1%
Population Mitochondria Different-Phenotype (%) [6]: 15%
Population Mitotic Cells (%) [6]: 50%
Population Normal (%) [6]: 97%
Population Pyknosed Nuclei (%) [6]: 5%
Population Tubulin-Different-Phenotype (%) [6]: 33%
Total Cell Count [6]: 71
Population Apoptotic (%) [7]: 80%
Population Fragmented Nuclei (%) [7]: 23%
Population Healthy Nuclei (%) [7]: 58%
Population Hoechst High Intensity Objects (%) [7]: 22%
Population Membrane Permeable-Phenotype (%) [7]: 3%
Population Mitochondria Different-Phenotype (%) [7]: 86%
Population Mitotic Cells (%) [7]: 20%
Population Normal (%) [7]: 77%
Population Pyknosed Nuclei (%) [7]: 18%
Population Tubulin-Different-Phenotype (%) [7]: 100%
Total Cell Count [7]: 177
Population Fragmented Nuclei (%) [8]: 22%
Population Healthy Nuclei (%) [8]: 56%
Population Hoechst High Intensity Objects (%) [8]: 1%
Population Membrane Permeable-Phenotype (%) [8]: 80%
Population Mitochondria Different-Phenotype (%) [8]: 100%
Population Normal (%) [8]: 98%
Population Pyknosed Nuclei (%) [8]: 20%
Total Cell Count [8]: 72
Population Apoptotic (%) [9]: 43%
Population Fragmented Nuclei (%) [9]: 30%
Population Healthy Nuclei (%) [9]: 58%
Population Hoechst High Intensity Objects (%) [9]: 19%
Population Membrane Permeable-Phenotype (%) [9]: 19%
Population Mitochondria Different-Phenotype (%) [9]: 5%
Population Mitotic Cells (%) [9]: 56%
Population Normal (%) [9]: 80%
Population Pyknosed Nuclei (%) [9]: 11%
Population Tubulin-Different-Phenotype (%) [9]: 51%
Total Cell Count [9]: 178
Population Apoptotic (%) [10]: 50%
Population Healthy Nuclei (%) [10]: 67%
Population Hoechst High Intensity Objects (%) [10]: 13%
Population Membrane Permeable-Phenotype (%) [10]: 6%
Population Mitochondria Different-Phenotype (%) [10]: 14%
Population Mitotic Cells (%) [10]: 50%
Population Normal (%) [10]: 86%
Population Pyknosed Nuclei (%) [10]: 1%
Population Tubulin-Different-Phenotype (%) [10]: 71%
Total Cell Count [10]: 127
Population Apoptotic (%) [11]: 85%
Population Fragmented Nuclei (%) [11]: 40%
Population Healthy Nuclei (%) [11]: 55%
Population Hoechst High Intensity Objects (%) [11]: 34%
Population Membrane Permeable-Phenotype (%) [11]: 1%
Population Mitochondria Different-Phenotype (%) [11]: 62%
Population Mitotic Cells (%) [11]: 14%
Population Normal (%) [11]: 65%
Population Pyknosed Nuclei (%) [11]: 4%
Population Tubulin-Different-Phenotype (%) [11]: 96%
Total Cell Count [11]: 257
Population Apoptotic (%) [12]: 50%
Population Fragmented Nuclei (%) [12]: 43%
Population Healthy Nuclei (%) [12]: 54%
Population Hoechst High Intensity Objects (%) [12]: 25%
Population Membrane Permeable-Phenotype (%) [12]: 2%
Population Mitochondria Different-Phenotype (%) [12]: 59%
Population Mitotic Cells (%) [12]: 50%
Population Normal (%) [12]: 75%
Population Pyknosed Nuclei (%) [12]: 2%
Population Tubulin-Different-Phenotype (%) [12]: 95%
Total Cell Count [12]: 232

CNC(=O)c1ccc(Nc2ncc(C(F)(F)F)c(NCc3nccnc3N(C)S(C)(=O)=O)n2)cc1 [DEFACTINIB]
Population Apoptotic (%) [1]: 66% and 80%
Population Fragmented Nuclei (%) [1]: 31% and 21%
Population Healthy Nuclei (%) [1]: 51% and 60%
Population Hoechst High Intensity Objects (%) [1]: 12% and 14%
Population Membrane Permeable-Phenotype (%) [1]: 8% and 23%
Population Mitochondria Different-Phenotype (%) [1]: 2% and 4%
Population Mitotic Cells (%) [1]: 33% and 20%
Population Normal (%) [1]: 87% and 85%
Population Pyknosed Nuclei (%) [1]: 17%
Total Cell Count [1]: 217 and 234
Population Apoptotic (%) [2]: 25% and 42%
Population Fragmented Nuclei (%) [2]: 60% and 57%
Population Healthy Nuclei (%) [2]: 32% and 27%
Population Hoechst High Intensity Objects (%) [2]: 22% and 35%
Population Membrane Permeable-Phenotype (%) [2]: 0% and 7%
Population Mitochondria Different-Phenotype (%) [2]: 15% and 23%
Population Mitotic Cells (%) [2]: 75% and 57%
Population Normal (%) [2]: 77% and 64%
Population Pyknosed Nuclei (%) [2]: 6% and 14%
Population Tubulin-Different-Phenotype (%) [2]: 20% and 38%
Total Cell Count [2]: 79 and 73
Population Apoptotic (%) [3]: 90% and 80%
Population Fragmented Nuclei (%) [3]: 24% and 29%
Population Healthy Nuclei (%) [3]: 58%
Population Hoechst High Intensity Objects (%) [3]: 8%
Population Membrane Permeable-Phenotype (%) [3]: 21% and 7%
Population Mitochondria Different-Phenotype (%) [3]: 3%
Population Mitotic Cells (%) [3]: 9% and 20%
Population Normal (%) [3]: 91%
Population Pyknosed Nuclei (%) [3]: 17% and 12%
Total Cell Count [3]: 208 and 174
Population Apoptotic (%) [4]: 42% and 33%
Population Fragmented Nuclei (%) [4]: 42% and 66%
Population Healthy Nuclei (%) [4]: 47% and 25%
Population Hoechst High Intensity Objects (%) [4]: 24% and 47%
Population Membrane Permeable-Phenotype (%) [4]: 12% and 0%
Population Mitochondria Different-Phenotype (%) [4]: 18% and 50%
Population Mitotic Cells (%) [4]: 57% and 66%
Population Normal (%) [4]: 75% and 52%
Population Pyknosed Nuclei (%) [4]: 10% and 7%
Population Tubulin-Different-Phenotype (%) [4]: 54% and 40%
Total Cell Count [4]: 93 and 74
Population Apoptotic (%) [5]: 66% and 85%
Population Fragmented Nuclei (%) [5]: 23% and 35%
Population Healthy Nuclei (%) [5]: 59% and 48%
Population Hoechst High Intensity Objects (%) [5]: 18% and 11%
Population Mitochondria Different-Phenotype (%) [5]: 3% and 7%
Population Mitotic Cells (%) [5]: 33% and 14%
Population Normal (%) [5]: 81% and 88%
Population Pyknosed Nuclei (%) [5]: 16% and 15%
Total Cell Count [5]: 205 and 241
Population Fragmented Nuclei (%) [6]: 55% and 61%
Population Healthy Nuclei (%) [6]: 39% and 19%
Population Hoechst High Intensity Objects (%) [6]: 30% and 29%
Population Mitochondria Different-Phenotype (%) [6]: 5% and 0%
Population Mitotic Cells (%) [6]: 100% and 40%
Population Normal (%) [6]: 69% and 70%
Total Cell Count [6]: 62 and 74
Population Apoptotic (%) [7]: 80% and 73%
Population Fragmented Nuclei (%) [7]: 33% and 25%
Population Healthy Nuclei (%) [7]: 45% and 64%
Population Hoechst High Intensity Objects (%) [7]: 10% and 15%
Population Membrane Permeable-Phenotype (%) [7]: 21% and 10%
Population Mitotic Cells (%) [7]: 20% and 26%
Population Normal (%) [7]: 89% and 84%
Population Pyknosed Nuclei (%) [7]: 21% and 9%
Total Cell Count [7]: 210 and 186
Population Apoptotic (%) [8]: 75% and 50%
Population Fragmented Nuclei (%) [8]: 49% and 57%
Population Healthy Nuclei (%) [8]: 44% and 37%
Population Hoechst High Intensity Objects (%) [8]: 27% and 35%
Population Membrane Permeable-Phenotype (%) [8]: 14% and 0%
Population Mitochondria Different-Phenotype (%) [8]: 10% and 13%
Population Mitotic Cells (%) [8]: 25% and 50%
Population Normal (%) [8]: 72% and 64%
Population Pyknosed Nuclei (%) [8]: 6% and 5%
Population Tubulin-Different-Phenotype (%) [8]: 46% and 26%
Total Cell Count [8]: 87 and 62
